Data reported in ChEMBL document CHEMBL4196175, “First SAR Study for Overriding NRAS Mutant Driven Acute Myeloid Leukemia” (J Med Chem, 2018).
Calls of active or inactive are those of the source. The rule behind the calls is not given here.

How the values were obtained:
BaF3 [1] = experiment: Antileukemic activity against mouse BA/F3 cells harboring NRAS-G12D mutant/luciferase allografted in immunodeficient mouse at 8 mg/kg/day, po qd administered on day 6 post implantation measured on day 20 post implantation by bioluminescence imaging method; assay type: functional, organism-based
Outline: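 Immunodeficient mice injected via tail vein with Ba/F3-NRAS-G12D/Luc cells, dosed orally once daily (8 or 15 mg/kg/day) or vehicle for 3 weeks, n=4 per cohort; bioluminescence imaged every two days after luciferin 150 mg/kg, quantified by bio-photonic analysis.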

BaF3 [2] = experiment: Induction of apoptosis in mouse BA/F3 cells expressing NRAS-G12D mutant assessed as increase in cleaved PARP levels at 1 uM after 24 hrs by Western blot analysis; assay type: functional, cell-based
Outline: (§1)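 Cells treated 24 h with indicated concentrations (1 µM; 5 µM also used in Ba/F3-NRAS-G12D); cleaved PARP, cleaved caspase 3, bcl-2 and MCL1 detected by western blot with actin as loading control.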

Mus musculus = species on record: Mus musculus; experiment: Inhibition of ACK1/GCK in mouse BA/F3 cells assessed as reduction in NRAS-G12D mutant-mediated cell proliferation after 72 hrs by celltiter-glo assay; assay type: cell-based
OCI-AML-3 [3] = experiment: Cell cycle arrest in human OCI-AML3 cells harboring NRAS Q61L mutant assessed as accumulation at G0/G1 phase at 1 uM after 24 hrs by propidium iodide staining based FACS analysis; assay type: functional
Outline: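 OCI-AML3 cells treated 24 h at indicated concentrations, including 1 µM; cell-cycle phase distribution measured by flow cytometry after propidium iodide staining.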

OCI-AML-3 [4] = experiment: Inhibition of anchorage-independent cell growth in human OCI-AML3 cells harboring NRAS Q61L mutant assessed as reduction in colony size at 0.1 to 1 uM after 14 days by iodonitrotetrazolium chloride staining-based soft agar assay; assay type: functional
Outline: (§2)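 OCI-AML3 cells embedded in 0.7% low-melting agar, incubated 2 weeks with compound at 0.1 or 1 µM; colony number and colony size per well measured by automated image analysis; n = 3 per condition, SD, one-way ANOVA.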

CYP2D6 = CYP2D6 (Homo sapiens, UniProt P10635); experiment: Inhibition of CYP2D6 (unknown origin) assessed as activity remaining at 10 uM relative to control; assay type: ADME; conditions: read-out: Activity
BaF3 [5] = experiment: Induction of apoptosis in mouse BA/F3 cells expressing NRAS-G12D mutant assessed as decrease in MCL1 levels at 1 uM after 24 hrs by Western blot analysis; assay type: functional, cell-based; outline: as §1
[6] = Growth inhibition of parental human U937 cells after 72 hrs by celltiter-glo assay; assay type: cell-based, U-937
[7] = molecular target: T1, Mitogen-activated protein kinase kinase kinase kinase 2 (Homo sapiens, UniProt Q12851); experiment: Inhibition of GCK (unknown origin) by radiometric biochemical kinase assay
T1 sequence (Q12851 whole entry): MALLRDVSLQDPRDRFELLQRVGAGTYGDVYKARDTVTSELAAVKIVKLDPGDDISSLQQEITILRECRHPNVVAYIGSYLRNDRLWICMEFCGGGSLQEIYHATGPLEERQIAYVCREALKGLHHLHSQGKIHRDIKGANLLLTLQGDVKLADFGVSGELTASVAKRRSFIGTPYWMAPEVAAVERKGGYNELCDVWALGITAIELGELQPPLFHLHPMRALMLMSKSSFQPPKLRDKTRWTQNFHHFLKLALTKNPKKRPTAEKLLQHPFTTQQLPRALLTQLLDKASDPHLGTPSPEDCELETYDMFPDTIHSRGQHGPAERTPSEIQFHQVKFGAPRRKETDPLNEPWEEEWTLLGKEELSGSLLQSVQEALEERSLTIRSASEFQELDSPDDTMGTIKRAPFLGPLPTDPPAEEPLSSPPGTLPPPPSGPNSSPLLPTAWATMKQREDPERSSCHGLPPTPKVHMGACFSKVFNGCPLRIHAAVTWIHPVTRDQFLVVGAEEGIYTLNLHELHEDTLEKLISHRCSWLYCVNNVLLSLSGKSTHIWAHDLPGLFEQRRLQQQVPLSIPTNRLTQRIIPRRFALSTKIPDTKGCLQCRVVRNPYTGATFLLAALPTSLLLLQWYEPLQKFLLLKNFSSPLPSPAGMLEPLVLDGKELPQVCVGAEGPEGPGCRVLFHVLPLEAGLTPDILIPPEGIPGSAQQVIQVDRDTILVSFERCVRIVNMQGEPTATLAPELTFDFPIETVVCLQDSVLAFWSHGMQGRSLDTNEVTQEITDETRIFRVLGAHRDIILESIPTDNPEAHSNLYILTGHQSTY

[8] = Metabolic stability in mouse liver microsomes assessed as compound remaining at 1 uM after 30 mins; assay type: ADME, microsome; conditions: read-out: Stability
OCI-AML-3 [9] = experiment: Inhibition of anchorage-independent cell growth in human OCI-AML3 cells harboring NRAS Q61L mutant assessed as reduction in colony number at 0.1 to 1 uM after 14 days by iodonitrotetrazolium chloride staining-based soft agar assay; assay type: functional; outline: as §2
OCI-AML-3 [10] = experiment: Growth inhibition of human OCI-AML3 cells harboring NRAS-Q61L mutant after 72 hrs by celltiter-glo assay; assay type: functional; conditions: OCI-AML-3, 72 h
CYP2C9 = CYP2C9 (Homo sapiens, UniProt P11712); experiment: Inhibition of CYP2C9 (unknown origin) assessed as activity remaining at 10 uM relative to control; assay type: ADME; conditions: read-out: Activity
BaF3 [11] = experiment: Induction of apoptosis in mouse BA/F3 cells expressing NRAS-G12D mutant assessed as decrease in bcl2 levels at 1 uM after 24 hrs by Western blot analysis; assay type: functional, cell-based; outline: as §1
[12] = Metabolic stability in human liver microsomes assessed as compound remaining at 1 uM after 30 mins; assay type: ADME, microsome; conditions: read-out: Stability
BaF3 [13] = experiment: Antileukemic activity against mouse BA/F3 cells harboring NRAS-G12D mutant allografted in immunodeficient mouse assessed as median survival time at 8 mg/kg/day, po qd administered on day 6 post implantation (reference value: 23 days); assay type: functional
OCI-AML-3 [14] = experiment: Antileukemic activity against human OCI-AML3 cells harboring NRAS-Q61L mutant xenografted in immunodeficient mouse assessed as tumor volume at 8 mg/kg/day, po qd administered on day 21 post implantation measured on […] (reference value: 100%); assay type: functional
Activated CDC42 kinase 1 = Activated CDC42 kinase 1 (Homo sapiens, UniProt Q07912); experiment: Inhibition of ACK1 (unknown origin) by radiometric biochemical kinase assay
BaF3 [15] = experiment: Induction of apoptosis in mouse BA/F3 cells expressing NRAS-G12D mutant assessed as increase in cleaved caspase-3 levels at 1 uM after 24 hrs by Western blot analysis; assay type: functional, cell-based; outline: as §1
[16] = Metabolic stability in dog liver microsomes assessed as compound remaining at 1 uM after 30 mins; assay type: ADME, Canis lupus familiaris, microsome; conditions: read-out: Stability
CYP1A2 = molecular target: T2, CYP1A2 (Homo sapiens, UniProt P05177); experiment: Inhibition of CYP1A2 (unknown origin) assessed as activity remaining at 10 uM relative to control; assay type: ADME; conditions: read-out: Activity
T2 sequence (P05177 whole entry): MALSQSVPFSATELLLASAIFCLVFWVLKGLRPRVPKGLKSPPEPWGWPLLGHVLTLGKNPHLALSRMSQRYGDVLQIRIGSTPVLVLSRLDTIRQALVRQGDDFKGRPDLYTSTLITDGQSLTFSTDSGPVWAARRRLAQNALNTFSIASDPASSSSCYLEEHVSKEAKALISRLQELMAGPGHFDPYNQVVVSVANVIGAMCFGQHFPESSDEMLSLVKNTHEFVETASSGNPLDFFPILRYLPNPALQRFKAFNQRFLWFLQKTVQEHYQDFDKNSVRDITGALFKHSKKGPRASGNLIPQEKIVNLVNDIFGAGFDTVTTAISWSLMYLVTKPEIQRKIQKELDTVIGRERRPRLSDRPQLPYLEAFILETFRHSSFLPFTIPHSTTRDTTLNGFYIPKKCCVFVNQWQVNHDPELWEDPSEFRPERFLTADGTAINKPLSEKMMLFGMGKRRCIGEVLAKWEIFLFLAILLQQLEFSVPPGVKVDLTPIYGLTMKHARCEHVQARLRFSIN

OCI-AML-3 [17] = experiment: Growth inhibition of ACK1/GCK knockdown human OCI-AML3 cells harboring NRAS-Q61L mutant at 0.2 uM after 72 hrs by celltiter-glo assay; assay type: functional, cell-based
[18] = Growth inhibition of parental mouse BA/F3 cells after 72 hrs by celltiter-glo assay; assay type: cell-based, BaF3
CYP3A4 = CYP3A4 (Homo sapiens, UniProt P08684); experiment: Inhibition of CYP3A4 (unknown origin) assessed as activity remaining at 10 uM relative to control; assay type: ADME; conditions: read-out: Activity
[19] = Metabolic stability in rat liver microsomes assessed as compound remaining at 1 uM after 30 mins; assay type: ADME, microsome; conditions: read-out: Stability

Chain of Activated CDC42 kinase 1 (Q07912 whole entry): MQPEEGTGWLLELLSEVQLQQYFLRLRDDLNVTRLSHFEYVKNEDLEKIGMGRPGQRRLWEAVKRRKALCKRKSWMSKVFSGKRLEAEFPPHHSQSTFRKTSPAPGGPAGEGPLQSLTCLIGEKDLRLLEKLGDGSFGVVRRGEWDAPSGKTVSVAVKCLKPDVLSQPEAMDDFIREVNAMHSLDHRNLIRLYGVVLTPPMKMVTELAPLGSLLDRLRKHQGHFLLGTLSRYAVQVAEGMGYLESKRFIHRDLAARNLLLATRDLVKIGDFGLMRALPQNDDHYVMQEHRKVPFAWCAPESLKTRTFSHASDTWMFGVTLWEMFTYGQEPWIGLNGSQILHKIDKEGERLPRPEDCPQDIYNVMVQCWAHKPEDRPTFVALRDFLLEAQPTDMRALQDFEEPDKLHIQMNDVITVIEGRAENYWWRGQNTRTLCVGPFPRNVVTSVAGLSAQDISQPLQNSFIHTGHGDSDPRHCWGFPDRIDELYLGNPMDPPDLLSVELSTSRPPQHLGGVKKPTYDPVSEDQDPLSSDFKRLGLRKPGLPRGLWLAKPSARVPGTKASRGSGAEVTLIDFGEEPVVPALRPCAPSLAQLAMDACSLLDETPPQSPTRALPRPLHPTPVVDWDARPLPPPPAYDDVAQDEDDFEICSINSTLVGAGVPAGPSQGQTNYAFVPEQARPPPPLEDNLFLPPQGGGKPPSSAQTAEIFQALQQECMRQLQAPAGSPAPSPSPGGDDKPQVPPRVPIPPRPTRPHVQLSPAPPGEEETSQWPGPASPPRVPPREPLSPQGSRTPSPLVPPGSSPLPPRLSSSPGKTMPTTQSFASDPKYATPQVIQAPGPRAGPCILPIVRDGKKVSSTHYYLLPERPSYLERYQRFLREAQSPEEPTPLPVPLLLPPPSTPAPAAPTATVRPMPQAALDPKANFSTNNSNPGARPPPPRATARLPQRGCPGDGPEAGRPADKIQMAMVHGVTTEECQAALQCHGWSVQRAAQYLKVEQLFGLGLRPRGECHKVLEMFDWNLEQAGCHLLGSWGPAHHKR
Chain of CYP2D6 (P10635 whole entry): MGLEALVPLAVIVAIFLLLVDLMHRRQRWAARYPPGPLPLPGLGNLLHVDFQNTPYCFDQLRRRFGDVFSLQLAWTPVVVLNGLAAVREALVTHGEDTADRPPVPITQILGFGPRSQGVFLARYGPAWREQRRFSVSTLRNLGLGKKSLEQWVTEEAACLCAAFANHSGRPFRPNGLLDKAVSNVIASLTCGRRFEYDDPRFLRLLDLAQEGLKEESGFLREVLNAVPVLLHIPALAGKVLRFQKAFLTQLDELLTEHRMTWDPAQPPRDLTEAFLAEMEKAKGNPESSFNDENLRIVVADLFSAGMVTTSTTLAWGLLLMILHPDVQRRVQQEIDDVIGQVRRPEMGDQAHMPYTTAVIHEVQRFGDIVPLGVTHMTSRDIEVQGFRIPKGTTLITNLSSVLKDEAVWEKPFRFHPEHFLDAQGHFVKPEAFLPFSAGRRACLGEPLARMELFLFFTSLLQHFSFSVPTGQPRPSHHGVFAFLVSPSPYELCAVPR
Chain of CYP3A4 (P08684 whole entry): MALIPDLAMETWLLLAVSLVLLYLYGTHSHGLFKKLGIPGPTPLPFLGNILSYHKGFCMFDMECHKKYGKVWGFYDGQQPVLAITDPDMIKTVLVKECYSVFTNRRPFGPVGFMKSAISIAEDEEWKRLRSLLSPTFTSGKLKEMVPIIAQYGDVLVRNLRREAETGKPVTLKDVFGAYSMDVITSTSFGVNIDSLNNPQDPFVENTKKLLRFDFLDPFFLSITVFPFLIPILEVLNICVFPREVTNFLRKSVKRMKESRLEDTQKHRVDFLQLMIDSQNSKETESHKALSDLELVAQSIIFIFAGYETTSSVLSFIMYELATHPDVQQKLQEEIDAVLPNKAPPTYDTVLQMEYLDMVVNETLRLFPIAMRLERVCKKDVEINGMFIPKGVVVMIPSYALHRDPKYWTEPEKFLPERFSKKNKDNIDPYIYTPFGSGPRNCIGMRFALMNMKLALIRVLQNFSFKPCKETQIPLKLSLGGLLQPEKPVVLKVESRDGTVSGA
Chain of CYP2C9 (P11712 whole entry): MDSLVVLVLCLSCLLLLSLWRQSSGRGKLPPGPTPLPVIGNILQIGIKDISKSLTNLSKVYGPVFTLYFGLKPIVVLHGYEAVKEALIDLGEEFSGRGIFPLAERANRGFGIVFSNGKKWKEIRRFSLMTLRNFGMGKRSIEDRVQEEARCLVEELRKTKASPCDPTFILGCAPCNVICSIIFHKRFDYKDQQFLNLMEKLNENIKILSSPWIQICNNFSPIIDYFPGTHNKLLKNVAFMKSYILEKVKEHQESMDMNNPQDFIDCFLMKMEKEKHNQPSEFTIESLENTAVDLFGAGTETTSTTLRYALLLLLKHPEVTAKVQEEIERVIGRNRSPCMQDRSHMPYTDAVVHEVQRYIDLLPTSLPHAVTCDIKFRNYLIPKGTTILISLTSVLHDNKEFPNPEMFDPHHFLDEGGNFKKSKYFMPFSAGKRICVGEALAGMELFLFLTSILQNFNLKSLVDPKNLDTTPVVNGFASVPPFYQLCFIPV

Structure (SMILES): Cc1ccc(Nc2ncc3c(n2)N(C)C(=O)N(c2cc(NC(=O)c4cccc(C(F)(F)F)c4)ccc2C)C3)cn1
- Activity (BaF3 [1]): Active
- Activity (BaF3 [2]): Active
- GI50 (Mus musculus): 81 nM
- Activity (OCI-AML-3 [3]): Active
- growth inhibition (GI) (OCI-AML-3 [4]): Active
- activity at 10 µM (CYP2D6): 68.4%
- Activity (BaF3 [5]): Active
- GI50 at 72 h [6]: 4380 nM
- IC50 [7]: 8 nM
- remaining at 0.5 h, 1 µM [8]: 80.5%
- growth inhibition (GI) (OCI-AML-3 [9]): Active
- GI50 (OCI-AML-3 [10]): 219 nM
- activity at 10 µM (CYP2C9): 27%
- Activity (BaF3 [11]): Active
- remaining at 0.5 h, 1 µM [12]: 78.6%
- MSD (BaF3 [13]): 31 days
- Activity (OCI-AML-3 [14]): 53.8%
- IC50 (Activated CDC42 kinase 1): 25 nM
- Activity (BaF3 [15]): Active
- remaining at 0.5 h, 1 µM [16]: 55.3%
- activity at 10 µM (CYP1A2): 93.2%
- growth inhibition (GI) (OCI-AML-3 [17]): Active
- GI50 at 72 h [18]: 1030 nM
- activity at 10 µM (CYP3A4): > 100%
- remaining at 0.5 h, 1 µM [19]: 84.8%
